E-selectin induc: E-selectin induction in HUVECs, primary screen, imaging, HUVEC, immunofluorescence imaging, single point. P16581. normalized: neutral wells 0, TNF-alpha wells 100. activation, % at 7.58 µM. actives 0.37% (n = 260,000). AID 686992, 2013;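 active = mean E-selectin-positive cell signal at least 10% of the positive control, reached in at least 60% of replicates, without over 20% cell loss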
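Assay system: HUVEC, human umbilical vein endothelial cells / Amount: 3,000 HUVEC/well / Controls: TNF-alpha positive control, DMSO neutral control / Compound dosing: single concentration / Medium: EGM-2 over gelatin coat / Evaluation: percent E-selectin-positive cells / Signal: immunofluorescence imaging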
SIRT5 block: SIRT5 desuccinylase inhibitors, primary screen, biochemical, fluorescence imaging, single point, set 5; NAD-dependent protein deacylase sirtuin-5, mitochondrial (Homo sapiens), Q9NXA8; Purified SirT5, succinyl-peptide AMC, trypsin-coupled fluorescence; inhibition, % at 15 µM; actives 1.1% (n = 330,000); AID 652115, 2013; in the data active = inhibition above about 15%
Target sequence (Q9NXA8 whole entry, looked up): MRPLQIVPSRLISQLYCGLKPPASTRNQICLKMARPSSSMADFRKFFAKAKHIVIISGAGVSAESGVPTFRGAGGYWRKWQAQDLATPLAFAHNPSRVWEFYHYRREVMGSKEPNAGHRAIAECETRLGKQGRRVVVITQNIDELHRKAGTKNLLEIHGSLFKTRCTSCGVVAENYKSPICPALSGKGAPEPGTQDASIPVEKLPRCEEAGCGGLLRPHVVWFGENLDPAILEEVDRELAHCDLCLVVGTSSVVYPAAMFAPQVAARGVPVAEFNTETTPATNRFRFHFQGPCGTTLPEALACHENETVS
DENV2 CPE: inhibitors of DENV2 cytopathic effect, primary screen, cell-based, plate reader, single concentration; DENV2-infected cells, cytopathic effect rescue; CPE inhibition, % at 9.99 µM; actives 1.7% (n = 350,000); in the data active = CPE inhibition above about 20%, passing the limit was not always enough; tested in BHK-21 cells;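 note: 0% = median of neutral control wells and 100% = median of positive control wells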
An asterisk follows results filed as active; u = inconclusive; x = no result shown; ! = a repeat was not active. Shown are actives, neighbours in structure and some others; about 2.9% of the full set was active somewhere.

SMILES | E-selectin induc | SIRT5 block | DENV2 CPE
COc1cc(S(=O)(=O)NCc2ccccc2)ccc1-n1cnnn1 | 23 | 0 | 10
Cc1cccc(S(=O)(=O)N2CCCCN3[C@H](CO)[C@@H](c4ccc(-c5ccccc5)cc4)[C@H]3C2)c1 | x | 22* | -1
COc1ccc(NC(=O)Nc2cccc3c2O[C@@H](CN(C)S(=O)(=O)c2ccc(OC)cc2)[C@@H](C)CN([C@H](C)CO)C3=O)cc1 | 0 | 1 | 7
C[C@H]1CN([C@@H](C)CO)C(=O)c2cccc(NS(=O)(=O)c3ccc(F)cc3)c2O[C@H]1CN(C)Cc1ccc(Oc2ccccc2)cc1 | 1 | x | x
Cc1ccc(S(=O)(=O)N2[C@@H](c3ccccc3F)C(C(=O)O)=CC[C@H]2c2ccc(C(C)C)cc2)cc1 | 1 | x | -6
Cc1cc(Oc2cccc3c2S(=O)(=O)N([C@H](C)c2ccccc2)C[C@@H](COCc2ccccc2)O3)cc(C)c1C | 0 | x | 4
CCCNC(=O)N[C@H]1CC[C@H](CCn2cc(C3CCCC3)nn2)O[C@@H]1CO | 0 | 0 | 2
O=C(CNC(=O)c1ccc(Br)o1)NNC(=O)c1ccccc1 | 1 | -2 | -3
COC(=O)[C@]12CCCCC=C1N(CCC1=CCCCC1)C(=O)[C@H](CC(=O)NCCc1ccccc1OC)C2 | 0 | 16* | 4
NC(=O)CCn1c2ccccc2c2ccccc21 | x | 2 | 2
CC(C)[C@H](NC(=O)C1CC1)C(=O)N1CCC[C@H]1C(=O)NCCc1ccccc1Cl | 0 | 1 | 29*
O=S(=O)(NCCC1=CCCCC1)c1ccc(Br)cc1 | 0 | -1 | 119*
COc1ccc2c3c([nH]c2c1)[C@H](CO)N(C(=O)c1cccc(F)c1)CC31CN(S(=O)(=O)c2cccs2)C1 | 0 | x | u
COc1ccc(NC(=O)N(C)C[C@H]2Oc3ccc(NC(=O)C4CCCCC4)cc3C(=O)N([C@H](C)CO)C[C@@H]2C)cc1 | -10 | -7 | 11
O=C(Nc1ccccc1Cl)c1cc(C2CCCCN2C(=O)C2CCCCC2)on1 (configuration not stated) | 1 | 6 | 9
Cc1ccc(S(=O)(=O)Nc2ccc3c(c2)C(=O)N([C@H](C)CO)C[C@H](C)[C@@H](CN(C)S(=O)(=O)c2cccs2)OCCCC[C@H](C)O3)cc1 | 1 | 8 | 7
Cn1c(C(=O)OCC(=O)NCc2ccco2)cc2sccc21 | x | 1 | 0
CC1=C(C(=O)N(C)C)CC(CC(=O)NC2CC2)C(=O)N1CCC1=CCCCC1 (configuration not stated) | 0 | 4 | -10
O=C1CC(N(O)C2CC(=O)N(Cc3ccccc3)C2=O)C(=O)N1Cc1ccccc1 (configuration not stated) | 2 | x | x
CCC(=O)Nc1ccc2c(c1)OC[C@@H](C)N(CCC(F)(F)F)C[C@H](C)[C@H](OC)CN(C)C2=O | 0 | 2 | -1
COc1cc(/C=C2\C(=N)N3N=C(S(C)(=O)=O)SC3=NC2=O)cc(OC)c1OCCOc1ccc(C)cc1 | 0 | 20* | -4
COc1ccc(/C=N/NC(=O)CCn2c3ccccc3c3ccccc32)cc1OC | -3 | 1 | -1
O=C(Cn1cnc2ccccc2c1=O)NCCCN1CCCC1=O | x | 0 | -4
Cc1ccc(-c2cnc3c(c2)C(=O)N([C@H](C)CO)C[C@@H](C)[C@@H](CN(C)Cc2ccccc2F)O3)cc1 | 0 | -2 | 22
O=C(O)CC12CC3CC(C1)CC(n1ncc(NCc4ccccc4)c(Cl)c1=O)(C3)C2 | 2 | x | 0
SMILES | E-selectin induc | SIRT5 block | DENV2 CPE
C[C@@H]1CN([C@H](C)CO)C(=O)c2cc(NC(=O)CCN3CCOCC3)ccc2O[C@@H]1CN(C)Cc1ccccc1 | 0 | -2 | -5
C[C@H]1CN([C@@H](C)CO)C(=O)c2c(c3ccccc3n2C)-c2ccccc2CO[C@H]1CN(C)Cc1cccc2c1OCCCO2 | -2 | 21* | -1
CC(C)=CCN1CCN(Cc2cnc(N3CCCC3)s2)CC1CCO (configuration not stated) | 4 | -1 | 2
Cn1cc(C(CO)Cc2ccccc2)c2ccccc21 (configuration not stated) | 0 | 1 | 25*
COc1ccccc1-c1ccc2c(c1)O[C@@H](CN(C)Cc1ccc3c(c1)OCO3)[C@@H](C)CN([C@@H](C)CO)S2(=O)=O | x | 21* | -4
COc1ccccc1C#Cc1ccc2c(c1)[C@@H]1[C@@H](CCN1S(=O)(=O)c1cn(C)cn1)[C@@H](CO)N2 | 1 | 5 | -11
Cc1ccccc1-n1c(=O)n(CCc2ccccc2)c(=O)c2[nH]cnc21 | 0 | 1 | u
C#CCOCCOCCOCCNc1nc(OC)nc(N2CCN(C(=O)[C@H](CCC(=O)O)n3cc(C(N)CO)nn3)CC2)n1 (some centres not stated) | 0 | x | 23*
c1ccc(CN2CCC(N3CCC(N4CCCCCC4)CC3)CC2)cc1 | x | 32* | x
C[C@@H]1CN([C@H](C)CO)C(=O)c2cccc(NC(=O)c3ccncc3)c2O[C@@H]1CN(C)S(=O)(=O)c1cccs1 | -8 | 9 | 26*
COc1cc(/C=N/NC(=O)c2ccc(-n3cccc3)cc2)ccc1O | 0 | x | x
O=C(NCc1ccccc1)[C@H]1CCCN1C(=O)[C@H]1CCCN1C(=O)c1ccc(Cl)cc1 | 0 | x | 44*
O=C1CCCC(O)=C1N=Nc1ccc(C(=O)O)cc1 | x | 33* | 16
O=C(NCCN1CCN(C(=O)c2ccc(F)cc2)CC1)C(=O)NCc1ccccc1 | 0 | -1 | 7
C/C=C/c1ccc2c(c1)O[C@@H](CN(C)C(=O)CC)[C@H](C)CN([C@H](C)CO)S2(=O)=O | 0 | -3 | 7
COC(=O)C1=C(C)N(Cc2ccccc2)C(=NCc2ccc(OC)cc2)N[C@H]1c1cccc(F)c1 | 0 | x | 6
C#Cc1ccc([C@H]2C=C(C(=O)NCc3ccccc3)O[C@@H](OCC)[C@@H]2CCCO)cc1 | 1 | 21*! | -1
COc1ccc(N2C(=O)C(CC(N)=O)N(NC(=O)c3cccc(OC)c3)C2=S)cc1 (configuration not stated) | 8 | -2 | 31*
O=C(O)c1cc(-c2ccccc2)n(-c2ccc(Cl)cc2)n1 | x | -1 | -7
CC1=CN2C(=N)/C(=C/c3ccc([N+](=O)[O-])o3)C(=O)N=C2S1 | 1 | 21* | -3
COc1ccc(Nc2ccc(S(=O)(=O)N3CCCCC3)cc2[N+](=O)[O-])cc1 | 0 | x | x
O=C1C[C@@H](c2ccc(O)cc2)Oc2cc(O)cc(O)c21 | 0 | -1 | 103*

Screening results deposited in PubChem BioAssay by Broad Institute.
